Experimental data gathered from unrelated publications.
Each line is one published result; the experiments were not run side by side.
Target: Misshapen-like kinase 1 (MINK1, Homo sapiens, UniProt Q8N4C8)

| Structure (SMILES) | assay | setting | endpoint | result |
| --- | --- | --- | --- | --- |
| COc1cc(-c2cn(C3CCc4c(F)cccc4N(CC(F)(F)F)C3=O)nn2)ccc1-n1cnc(C)c1 (stereo not drawn) | cell-free assay, competition with immobilised ligand | 1 µM | remaining binding | 84% |
| Cc1cnc(NC2CCOCC2)nc1-n1cnc(C(=O)NC(CN)c2cc(F)cc(Cl)c2)c1 (stereo not drawn) | enzyme activity, inhibitor, radiometric | 1 µM | remaining activity | 103% |
| CN(C)C1CCN(CC#Cc2nn(C3CCCC3)c3nc(NCc4ccccc4)ncc23)C1 (stereo not drawn) | enzyme activity, inhibitor, FRET | 0.1 µM | inhibition | 11% |
| O=C(Nc1cnn(-c2csc(C(=O)NC3COC3)c2)c1)Nc1c(F)cccc1Cl | enzyme activity, inhibitor | 5 µM | remaining activity | 62.2% |
| CCCS(=O)(=O)Nc1ccc(F)c(C(=O)c2c[nH]c3ncc(-c4ccc(Cl)cc4)cc23)c1F | enzyme activity, inhibitor | 1 µM | inhibition | < 20% |
| CC(C)(C)c1nc2c(s1)c1nc(N)ncc1c1ccc(NS(=O)(=O)c3c(F)cccc3F)c(F)c12 | enzyme activity, inhibitor, radiometric | 1 µM | remaining activity | 90% |
| N#CC1(c2ccccn2)CCN(Cc2cc(C(=O)N3CCCC3)c(=O)n3ccccc23)CC1 | cell-free assay, competition with immobilised ligand | 1 µM | remaining binding | 89% |
| FC(F)c1nc2ccccc2n1-c1nc(N2CCOCC2)nc(N2CCOCC2)n1 | enzyme activity, inhibitor | 10 µM | remaining activity | 102% |
| FC(F)(F)Oc1cccc(-c2cnc3ccc(-c4ccncc4)nn23)c1 | enzyme activity, inhibitor, radiometric | 5 µM | activity vs control | 63% |
| C[C@H](c1ccnc(Nc2nc3ccc(-c4cc(N(C)C)ncn4)cc3[nH]2)c1)N1CCN(C(=O)CC(F)(F)F)CC1 | cell-free assay, competition with immobilised ligand | 0.1 µM | remaining binding | 94% |
| Nc1ncnc2occ(-c3ccc(NC(=O)Nc4cc(C(F)(F)F)ccc4F)cc3)c12 | cell-free assay, inhibitor | 20 µM | remaining signal | 1.5% |
| COc1cc(-c2cc(-c3ccc(N4CCNCC4)cc3)cnc2N)cc(OC)c1OC | enzyme activity, inhibitor | 0.1 µM | inhibition | 74% |
| O=C1NC(=O)c2cc(Nc3ccc(F)cc3)c(Nc3ccc(F)cc3)cc21 | cell-free assay | 0.5 µM | remaining signal | 99% |
| COc1cc(Nc2cnc(C#N)c(O[C@H](C)CN(C)C)n2)ncc1-c1cnn(C)c1 | enzyme activity, inhibitor, radiometric | 1 µM | remaining activity | 90% |
| C=CC(=O)Nc1cc(Nc2nccc(Nc3cc(Cl)c(F)cc3C(C)(C)O)n2)c(OC)cc1N1CC[C@@H](N(C)C)C1 | enzyme activity, inhibitor | 1 µM | inhibition | -3% |
| COc1cc2ncnc(Nc3ccc(Oc4ccccc4)cc3C)c2cc1OC | enzyme activity, inhibitor | 1 µM | inhibition | 7% |
| COc1cc2c(Nc3ccc(Br)cc3F)ncnc2cc1OCC1CCN(C)CC1 | cell-free assay | 0.5 µM | remaining signal | 81.5% |
| O=S(=O)(NC1CCC(c2cc(F)ccc2F)(S(=O)(=O)c2ccc(Cl)cc2)CC1)C(F)(F)F (stereo not drawn) | cell-free assay, competition with immobilised ligand | 1 µM | remaining binding | 100% |
| CCN(CC)CCNC(=O)c1c(C)[nH]c(/C=C2\C(=O)Nc3ccc(F)cc32)c1C | enzyme activity, inhibitor | 0.3 µM | inhibition | 48% |
| CCN(CC)c1ccc(C2=NNC(=O)CC2C)cc1[N+](=O)[O-] (stereo not drawn) | enzyme activity, inhibitor | 10 µM | remaining activity | 102% |
| Cc1ccc(C(=O)NCc2ccsc2)cc1C#Cc1cn(C(C)C)c2ncnc(N)c12 | enzyme activity, inhibitor | 1 µM | activity vs control | 84% |
| CNC(=O)c1cc(Oc2ccc(NC(=O)Nc3ccc(Cl)c(C(F)(F)F)c3)cc2)ccn1 | enzyme activity, inhibitor | 10 µM | inhibition | 75% |
| CCCOc1ccc([C@@H]2[C@@H](C(=O)O)[C@H](c3ccc4c(c3)OCO4)CN2CC(=O)Nc2c(CC)cccc2CC)cc1 | cell-free assay, competition with immobilised ligand | 1 µM | remaining binding | 78% |
| Cn1c(=O)n(-c2ccc(C(C)(C)C#N)cc2)c2c3cc(-c4cnc5ccccc5c4)ccc3ncc21 | enzyme activity, inhibitor | 10 µM | remaining activity | 75% |
| O=C(N1CCS(=O)(=O)CC1)N1C[C@H](c2ccc(OC(F)(F)F)cc2)C[C@H](c2nc(C3CC3)no2)C1 | cell-free assay, competition with immobilised ligand | 1 µM | remaining binding | 99% |
| Cc1ccc(Nc2nccc(N(C)c3ccc4c(C)n(C)nc4c3)n2)cc1S(N)(=O)=O | enzyme activity, inhibitor | 10 µM | inhibition | 80% |
| CO[C@@H](C)c1c(Nc2ccc([C@H](N(C)C(=O)C3CCS(=O)(=O)CC3)C(F)(F)F)cc2)cnc2cc(Cl)nn12 | cell-free assay, competition with immobilised ligand | 1 µM | remaining binding | 100% |
| CCCOc1ccc(OC)c(F)c1C(=O)c1ccc(C(=O)N[C@@H]2CNC[C@H]2NC(=O)c2ccc3[nH]ncc3c2)cc1 | enzyme activity, inhibitor | 10 µM | remaining activity | 96% |
| CCS(=O)(=O)c1cc2cc(C[C@@](O)(CC(C)(C)c3ccc(F)cc3C(N)=O)C(F)(F)F)[nH]c2cn1 | cell-free assay, competition with immobilised ligand | 1 µM | remaining binding | 79% |
| CS(=O)(=O)CCNCc1ccc(-c2ccc3ncnc(Nc4ccc(OCc5cccc(F)c5)c(Cl)c4)c3c2)o1 | cell-free assay | 0.5 µM | remaining signal | 111% |
